Measurements: ChEMBL document CHEMBL1795311, “Synthesis, antiproliferative activity, and mechanism of action of a series of 2-{[(2E)-3-phenylprop-2-enoyl]amino}benzamides” (Eur J Med Chem, 2011)
The source made the active and inactive calls. No cut-off for these calls is given here.

Experiments:
EKVX = assay: Growth inhibition of human EKVX cells after 48 hrs by SRB assay; assay type: functional
In short: (§1)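 NCI DTP panel cells grown in RPMI 1640 with 5% FBS and 2 mM L-glutamine, preincubated 24 h, then given five concentrations (10-fold or ½-log dilutions from DMSO stock) for 48 h at 37 °C. Cells fixed with TCA, stained with SRB, absorbance read at 515 nm, with time-zero plates as reference.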

HCT-15 = assay: Growth inhibition of human HCT15 cells after 48 hrs by SRB assay; assay type: functional; conditions: HCT-15, 48 h; in short: as §1
SK-MEL-2 = assay: Growth inhibition of human SK-MEL-2 cells after 48 hrs by SRB assay; assay type: functional; conditions: SK-MEL-2, 48 h
In short: (§2)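 Run by the NCI Developmental Therapeutics Program: cells in RPMI 1640 with 5% FBS and 2 mM L-glutamine, plated at 5000–40,000 cells/well and grown 24 h before dosing. Drug (DMSO stock) given at five concentrations for 48 h at 37 °C, 5% CO2. Adherent cells fixed with cold TCA, stained with 0.4% SRB and read at 515 nm. GI50, TGI and LC50 taken from the time-zero, control and treated absorbances.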

IGROV-1 = assay: Growth inhibition of human IGROV1 cells after 48 hrs by SRB assay; assay type: functional; conditions: IGROV-1, 48 h; in short: as §1
OVCAR-4 = assay: Growth inhibition of human OVCAR4 cells after 48 hrs by SRB assay; assay type: functional; conditions: OVCAR-4, 48 h; in short: as §1
OVCAR-5 = assay: Growth inhibition of human OVCAR5 cells after 48 hrs by SRB assay; assay type: functional; conditions: OVCAR-5, 48 h; in short: as §1
CAKI-1 = assay: Growth inhibition of human Caki1 cells after 48 hrs by SRB assay; assay type: functional; conditions: CAKI-1, 48 h; in short: as §1
UO-31 = assay: Growth inhibition of human UO31 cells after 48 hrs by SRB assay; assay type: functional; conditions: UO-31, 48 h; in short: as §2
[1] = Growth inhibition of human Hs 578T cells after 48 hrs by SRB assay; assay type: functional; in short: as §1
BT-549 = assay: Growth inhibition of human BT549 cells after 48 hrs by SRB assay; assay type: functional; conditions: BT-549, 48 h; in short: as §1
T47D = assay: Growth inhibition of human T47D cells after 48 hrs by SRB assay; assay type: functional; in short: as §2
K562 [2] = assay: Cell cycle distribution in human K562 cells assessed as increase in accumulation at G2/M phase at 1 to 4 uM after 24 hrs by flow cytometry; assay type: functional, cell-based
In short: (§3)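 K562 exposed 24 h to 1, 2 or 4 μM. Washed cells resuspended in hypotonic propidium iodide (50 μg/ml in 0.1% sodium citrate plus 0.03% NP-40), incubated 30 min. DNA-content histograms acquired by flow cytometry give the G0–G1, S and G2-M fractions.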

K562 [3] = assay: Cell cycle distribution in human K562 cells assessed as decrease in accumulation at G0/G1 phase at 1 to 4 uM after 24 hrs by flow cytometry; assay type: functional, cell-based; in short: as §3
K562 [4] = assay: Induction of apoptosis in human K562 cells assessed as accumulation of hypodiploid nuclei after 48 hrs by FITC- conjugated annexin-V/propidium iodide based flow cytometry; assay type: functional, cell-based; conditions: K562, 48 h
In short: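 K562 cells treated with various concentrations for 48 h. Apoptosis scored as the percentage of hypodiploid nuclei in the sub-G0–G1 peak after hypotonic propidium iodide staining (50 μg/ml in 0.1% sodium citrate, 0.03% NP-40, 30 min), measured by flow cytometry. Annexin-V-FITC/PI staining, 15 min at 20 °C, also read by flow cytometry. Mean ±SE shown.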

PtK2 [5] = assay: Inhibition of tubulin polymerization in Potorous tridactylus PtK2 cells assessed as microtubule disruption at 10 uM after 24 hrs by immunofluorescence microscopy; assay type: cell-based
In short: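 PtK2 (Potorous tridactylis kidney) cells treated 24 h at 37 °C at 10 μM. Then fixed and stained directly with Cy3-anti-β-tubulin and FITC-anti-β-actin monoclonal antibodies and imaged by epifluorescence microscopy. Combretastatin A-4 (1 μM) and latrunculin A (1 μM) used as references.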

PtK2 [6] = assay: Binding affinity to actin in Potorous tridactylus PtK2 cells at 10 uM; assay type: cell-based
In short: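 PtK2 (Potorous tridactylus kidney) cells treated 24 h at 37 °C, then fixed and stained by direct immunofluorescence with Cy3-anti-β-tubulin and FITC-anti-β-actin monoclonals. Microtubule and microfilament networks were examined by epifluorescence microscopy.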

Bos taurus [7] = species: Bos taurus; assay: Inhibition of purified bovine brain tubulin polymerization by turbidimetry
In short: (§4)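 Purified bovine brain tubulin. Reaction mixtures preincubated at 30 °C without GTP, chilled on ice, then given 0.4 mM GTP at 0 °C. Temperature jumped to 30 °C and held 20 min while turbidity was followed spectrophotometrically. Maximal rate and extent of assembly compared with a control run in the same experiment. Concentrations tested up to 40 μM.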

Bos taurus [8] = species: Bos taurus; assay: Inhibition of purified bovine brain tubulin microtubule assembly up to 40 uM; in short: as §4
K562 [9] = assay: Cell cycle distribution in human K562 cells assessed as blocked at M phase at 1 uM after 24 hrs by ethidium bromide/acridine orange staining (reference value: 1%); assay type: functional
In short: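 K562 exposed to 1 μM for 24 h, then stained with ethidium bromide and acridine orange. The percentage of cells arrested in mitosis was scored morphologically; untreated cells served as control.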

Mus musculus = assay: Toxicity in non-tumorated mouse at 400 mg/kg; assay type: organism-based; set-up: dose 400 mg/kg; conditions: in vivo
In short: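 Run by the NCI in vivo toxicity assay in non-tumored mice, at a dose of 400 mg/kg.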

K562 [10] = assay: Induction of apoptosis in human K562 cells assessed as induction in morphological alterations at 2 uM after 24 hrs ny phase contrast invertoscope; assay type: functional, cell-based
In short: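 Living K562 cells in culture medium, exposed 24 h to 2, 5 or 10 μM or left untreated, then viewed by phase contrast invertoscope at 40× magnification for morphologic alterations.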

MDA-MB-435 = assay: Growth inhibition of human MDA-MB-435 cells after 48 hrs by SRB assay; assay type: functional; conditions: MDA-MB-435, 48 h; in short: as §1
NCI/ADR-RES = assay: Growth inhibition of human NCI/ADR-RES cells after 48 hrs by SRB assay; assay type: functional; in short: as §1
MDA-MB-468 = assay: Growth inhibition of human MDA-MB-468 cells after 48 hrs by SRB assay; assay type: functional; conditions: MDA-MB-468, 48 h; in short: as §1

| GI50 (HCT-15) | GI50 (SK-MEL-2) | GI50 (OVCAR-4) | GI50 (OVCAR-5) | GI50 (BT-549) | GI50 (T47D) | Structure (SMILES) | GI50 (EKVX) | GI50 (IGROV-1) | GI50 (CAKI-1) | GI50 (UO-31) | GI50 [1] | further results |
| --- | --- | --- | --- | --- | --- | --- | --- | --- | --- | --- | --- | --- |
| 0.586 µM | 1.4 µM | 1.84 µM | 3.52 µM | 9.47 µM | 0.857 µM | NC(=O)c1cc(I)ccc1NC(=O)/C=C/c1ccccc1 | 0.734 µM | 0.917 µM | 0.648 µM | 3.53 µM | 0.375 µM | Activity (K562 [2]): Active; Activity (K562 [3]): Active; AC50 (K562 [4]): 3.7 µM; Activity (PtK2 [5]): Active; Activity (PtK2 [6]): Active; Activity (Bos taurus [7]): Active; Activity (Bos taurus [8]): inactive; Activity (K562 [9]): 35%; Activity (Mus musculus): Non-toxic; Activity (K562 [10]): Active |
| 2.13 µM | 2.75 µM | 2.77 µM | 2.74 µM | 3.19 µM | 3.36 µM | NC(=O)c1cc(Cl)ccc1NC(=O)/C=C/c1ccccc1 | 2.83 µM | 3.29 µM | 0.263 µM | 3.57 µM | 2.04 µM | GI50 (MDA-MB-435): 0.492 µM; GI50 (NCI/ADR-RES): 2.24 µM; GI50 (MDA-MB-468): 1.17 µM |
